Measurements reported in ChEMBL document CHEMBL1275598, “In vitro activity of ceftaroline against community-associated methicillin-resistant, vancomycin-intermediate, vancomycin-resistant, and daptomycin-nonsusceptible Staphylococcus aureus isolates” (2010).

Experiments:
Staphylococcus aureus [1] = test: Antimicrobial activity against vancomycin intermediate Staphylococcus aureus NRS-18 expressing SCCmec type 2 element by microdilution method in presence of 50 mg/L calcium; assay type: functional
Method in brief: (§1)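 Daptomycin MIC by CLSI broth microdilution in cation-adjusted Mueller-Hinton broth, supplemented with calcium to a final 50 mg/liter. Read visually as the lowest concentration with no visible growth. ATCC 29213 and E. faecalis ATCC 29212 served as controls. CA-MRSA and DNSSA isolates came from patients at the study hospital; VISA isolates came from NARSA.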

Staphylococcus aureus [2] = test: Antimicrobial activity against vancomycin-resistant Staphylococcus aureus by microdilution method in presence of 50 mg/L calcium; assay type: functional
Method in brief: (§2)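 Broth microdilution per CLSI in cation-adjusted Mueller-Hinton broth supplemented with calcium to 50 mg/liter final. Antibiotic powders were reconstituted per CLSI. The MIC was read visually as the lowest drug concentration with no visible growth. S. aureus ATCC 29213 and E. faecalis ATCC 29212 served as control strains.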

Staphylococcus aureus [3] = test: Antimicrobial activity against vancomycin intermediate Staphylococcus aureus NRS-74 expressing SCCmec type 2 element by microdilution method in presence of 50 mg/L calcium; assay type: functional; method in brief: as §2
Staphylococcus aureus [4] = test: Antimicrobial activity against vancomycin intermediate Staphylococcus aureus NRS-23 expressing SCCmec type 2 element by microdilution method in presence of 50 mg/L calcium; assay type: functional; method in brief: as §1
Staphylococcus aureus [5] = test: Antimicrobial activity against vancomycin resistant Staphylococcus aureus VRS-8 expressing SCCmec element by microdilution method in presence of 50 mg/L calcium
Staphylococcus aureus [6] = test: Antimicrobial activity against daptomycin-nonsusceptible Staphylococcus aureus by microdilution method in presence of 50 mg/L calcium; assay type: functional; method in brief: as §1
Staphylococcus aureus [7] = test: Antimicrobial activity against vancomycin intermediate Staphylococcus aureus NRS-404 expressing SCCmec type 2 element by microdilution method in presence of 50 mg/L calcium; assay type: functional; method in brief: as §1
Staphylococcus aureus [8] = test: Antimicrobial activity against vancomycin-intermediate Staphylococcus aureus by microdilution method in presence of 50 mg/L calcium; assay type: functional
Method in brief: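 Daptomycin MIC by CLSI broth microdilution in cation-adjusted Mueller-Hinton broth supplemented with calcium to a final 50 mg/liter. The endpoint is the lowest concentration with no visible growth, read visually. S. aureus ATCC 29213 and E. faecalis ATCC 29212 were used as control strains.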

Staphylococcus aureus [9] = test: Antimicrobial activity against vancomycin intermediate Staphylococcus aureus NRS-24 expressing SCCmec type 2 element by microdilution method in presence of 50 mg/L calcium; assay type: functional; method in brief: as §1
Staphylococcus aureus [10] = test: Antimicrobial activity against vancomycin intermediate Staphylococcus aureus NRS-126 expressing SCCmec type 2 element by microdilution method in presence of 50 mg/L calcium; assay type: functional; method in brief: as §1
Staphylococcus aureus [11] = test: Antimicrobial activity against vancomycin resistant Staphylococcus aureus VRS-2 expressing SCCmec type 2 element by microdilution method in presence of 50 mg/L calcium

Compound: CCCCCCCCCC(=O)N[C@@H](Cc1c[nH]c2ccccc12)C(=O)N[C@H](CC(N)=O)C(=O)N[C@@H](CC(=O)O)C(=O)N[C@@H]1C(=O)NCC(=O)N[C@@H](CCCN)C(=O)N[C@@H](CC(=O)O)C(=O)N[C@H](C)C(=O)N[C@@H](CC(=O)O)C(=O)NCC(=O)N[C@H](CO)C(=O)N[C@@H]([C@H](C)CC(=O)O)C(=O)N[C@@H](CC(=O)c2ccccc2N)C(=O)O[C@@H]1C
- MIC (Staphylococcus aureus [1]): 1 µg/mL
- MIC (Staphylococcus aureus [2]): 0.5 µg/mL
- MIC50 (Staphylococcus aureus [2]): 0.5 µg/mL
- MIC90 (Staphylococcus aureus [2]): 1 µg/mL
- MIC (Staphylococcus aureus [3]): 4 µg/mL
- MIC (Staphylococcus aureus [4]): 2 µg/mL
- MIC (Staphylococcus aureus [5]): 0.5 µg/mL
- MIC (Staphylococcus aureus [6]): 4 µg/mL
- MIC50 (Staphylococcus aureus [6]): 4 µg/mL
- MIC (Staphylococcus aureus [7]): 2 µg/mL
- MIC50 (Staphylococcus aureus [8]): 2 µg/mL
- MIC90 (Staphylococcus aureus [8]): 4 µg/mL
- MIC (Staphylococcus aureus [9]): 2 µg/mL
- MIC (Staphylococcus aureus [10]): 2 µg/mL
- MIC (Staphylococcus aureus [11]): 0.5 µg/mL
